Each structure is given as a SMILES string. The source made the active and inactive calls. Unless noted, no stated cut-off is given here; in the data, active means inhibition above about 30%; inactive means the rest. Peptide text beside a SMILES is read from it. * marks the point of attachment. Boc = CC(C)(C)OC(=O)*

Experiment [1] can be described thus: reduced viability of SK-BR-3 breast cancer cells – cell-based, 24 h, human, pilot screen (AID 572;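 active means viability at or below 10% of carrier control in both of two separate runs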;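 further: compound exposure lasted between 18 and 24 h rather than exactly 24 h; 100% = carrier-treated control wells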). The settings on record: SK-BR-3 viability, CellTiter-Glo luminescence, at 10 µM, stronger effect = lower value. Background: ATP-based viability assays read luminescence as a measure of living cells.
A short description of experiment [2]: HUVEC growth inhibition – cell-based, human, primary screen (AID 575;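 active means viability at or below 30% in both replicate assays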;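 further: 100% = median of untreated cell wells with 0.1% DMSO on each plate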). The settings on record: HUVEC proliferation, CellTiter-Glo luminescence, 72 h; at 10 µM; stronger effect = lower value. Put shortly:
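Assay system: Primary human umbilical vein endothelial cells | Quantity: 1250 cells per well | Medium: Supplemented EBM, 2% fetal bovine serum | Detection: CellTiter-Glo luminescence measuring cellular ATP | Read-out: % viability vs DMSO wells | Plate: Collagen-coated 384-well format | Times: 72 h exposure, 37 °C, 5% CO2, 30 min RT equilibration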

A short description of experiment [3]: H69AR cell proliferation blockers – human, duplicate replicates, primary screen (AID 580;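 active means viability at or under a set limit in both replicates, limit being median viability minus 3 SD, cut at about 48% in these data, passing the limit was not always enough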;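 further: 100% = mean luminescence of untreated wells and 0% = no signal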). The settings on record: H69AR lung tumor cells viability, ATP luminescence, 72 h; at 10 µM; stronger effect = lower value.
Experiment [4] in a line: MRP1 drug-resistance reversers in H69AR cells – cell-based, doxorubicin co-treatment, pilot screen (AID 601;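 active means viability loss from added drug above about 55%, and viability with drug at most 40%, in both replicates, limit read from the data, passing the limit was not always enough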). As to conditions: CellTiter-Glo, 72 h, at 10 µM; for differential viability (reversal): stronger effect = higher value.
Experiment [5] in a line: yeast transport mutant growth inhibition pilot in 384-well plates, post-Golgi transport modulator project (AID 636; in the data active means inhibition above about 31%). The settings on record: absorbance 615 nm, about 18 h, stronger effect = higher value.
A short description of experiment [6]: growth suppression of yeast trafficking mutant, preliminary HTS, modulators of trafficking downstream of Golgi apparatus project, 1536-format plate, OD 615 nm (AID 637). The settings on record: yeast transport mutant growth, absorbance 615 nm, 18 h; stronger effect = higher value.
Where [7] appears, read: H69AR cells + 2 uM doxorubicin, measured here: viability with 2 uM doxorubicin, stronger effect = lower value.
[8] abbreviates: H69AR cells, compound alone cytotoxicity.

As usually defined, the viability is a read-out of living cells in per cent, often relative to untreated cells. As a reminder, the inhibition is the drop in the measured response relative to a control, in per cent. `Cc1nc(SCC(=O)Nc2cc(C)on2)c2c3c(sc2n1)CCCC3`: the viability in experiment [1] is 66.5% (inactive); in experiment [2] it was 78.5% (inactive); in experiment [3] it was 30.4% (active); in experiment [4] (setting [7]), 24.2%; in experiment [4] (setting [8]) it was 30.4%. For the same molecule, the differential viability (reversal) in experiment [4] (H69AR cells + 2 uM doxorubicin) is 6.21% (inactive). The values for the inhibition in experiment [5] and in experiment [6] were -2.97% (inactive) and -1.11% (inactive), respectively.

As to `CC(COc1ccccc1)N(CCCl)Cc1ccccc1` (stereo unspecified), the viability in experiment [1] is 107% (inactive); in experiment [2] it was 78.2% (inactive); in experiment [3], 56.1% (inactive); in experiment [4] (setting [7]) it was 46.7%; in experiment [4] (setting [8]), 56.1%. The differential viability (reversal) in experiment [4] (H69AR cells + 2 uM doxorubicin) was 9.34% (inactive). Besides, the inhibition is -0.65% (inactive) in experiment [5] and -3.33% (inactive) in experiment [6].

Regarding `CCSC(SCC)[C@H](O)[C@@H](O)[C@H](O)[C@H](O)CO`, the viability was 103% (inactive) in experiment [1]; 104% (inactive) in experiment [2]; 101% (inactive) in experiment [3]; 94.8% in experiment [4] (setting [7]); 101% in experiment [4] (setting [8]). The differential viability (reversal) in experiment [4] (H69AR cells + 2 uM doxorubicin) is 6.02% (inactive). Also, the inhibition in experiment [5] is -5.19% (inactive); in experiment [6], 0% (inactive).

Take `CC(C)CC(NC(=O)OC(C)(C)C)C(=O)NC(C(=O)N1CCCC1C(N)=O)C(C)C` (stereo not drawn) (Boc-Leu-Val-Pro-NH2; configuration not given here): the viability in experiment [1] is 103% (inactive); in experiment [2], 101% (inactive); in experiment [3] it was 111% (inactive); in experiment [4] (setting [7]), 93.8%; in experiment [4] (setting [8]), 111%. Besides, the differential viability (reversal) in experiment [4] (H69AR cells + 2 uM doxorubicin) was 17.5% (inactive). Further, the inhibition was 0.78% (inactive) in experiment [5] and -4.1% (inactive) in experiment [6].

As for `CCc1c(C)nc2ncnn2c1N1CCC(C(=O)NCc2cccc(OC)c2)CC1`, the viability in experiment [1] is 134% (inactive); in experiment [2], 85.8% (inactive); in experiment [3], 89.9% (inactive); in experiment [4] (setting [7]), 99.7%; in experiment [4] (setting [8]) it was 89.9%. In addition, the differential viability (reversal) in experiment [4] (H69AR cells + 2 uM doxorubicin) is -9.81% (inactive). Further, the inhibition in experiment [5] is -3.7% (inactive); in experiment [6], -1.29% (inactive).

On to `COc1ccc(-c2nnc(SCc3nnc(-c4ccc(Cl)cc4)o3)n2-c2ccccc2)cc1`, for which the viability is 73% (inactive) in experiment [1]; 55.6% (inactive) in experiment [2]; 84.3% (inactive) in experiment [3]; 80% in experiment [4] (setting [7]); 84.3% in experiment [4] (setting [8]). Also, the differential viability (reversal) in experiment [4] (H69AR cells + 2 uM doxorubicin) is 4.27% (inactive). The inhibition was -2.27% (inactive) in experiment [5] and 15.4% (inactive) in experiment [6].

For the molecule `CCCCC[C@H](O)/C=C/C1=C(CCCCCCC(=O)O)C(=O)CC1`, the viability in experiment [1] is 109% (inactive); in experiment [2], 75.2% (inactive); in experiment [3] it was 92.5% (inactive); in experiment [4] (setting [7]), 102%; in experiment [4] (setting [8]), 92.5%. Also, the differential viability (reversal) in experiment [4] (H69AR cells + 2 uM doxorubicin) is -9.49% (inactive). The inhibition in experiment [5] is -0.26% (inactive); in experiment [6], -1.17% (inactive).

As to `COc1ccccc1N1CCN(C(CNS(=O)(=O)c2cc(F)ccc2F)c2cccnc2)CC1` (stereo unspecified), the viability in experiment [1] was 95% (inactive); in experiment [2], 110% (inactive); in experiment [3], 92.8% (inactive); in experiment [4] (setting [7]) it was 90.2%; in experiment [4] (setting [8]), 92.8%. The differential viability (reversal) in experiment [4] (H69AR cells + 2 uM doxorubicin) was 2.69% (inactive). In addition, the inhibition was -2.97% (inactive) in experiment [5] and 4% (inactive) in experiment [6].

Turning to `COc1ccc(NC(=O)N(C2CCCCC2)C2CCN(C(C)C)CC2)c(OC)c1`, the viability is 87% (inactive) in experiment [1]; 100% (inactive) in experiment [2]; 103% (inactive) in experiment [3]; 83.2% in experiment [4] (setting [7]); 103% in experiment [4] (setting [8]). Moreover, the differential viability (reversal) in experiment [4] (H69AR cells + 2 uM doxorubicin) is 19.4% (inactive). The inhibition in experiment [5] is -2.73% (inactive); in experiment [6], -7.87% (inactive).

For `O=C(NCc1ccccn1)c1cc(-n2cnnc2)ccc1Cl`, the viability was 86% (inactive) in experiment [1]; 88.6% (inactive) in experiment [2]; 101% (inactive) in experiment [3]; 102% in experiment [4] (setting [7]); 101% in experiment [4] (setting [8]). Besides, the differential viability (reversal) in experiment [4] (H69AR cells + 2 uM doxorubicin) was -1.2% (inactive). The inhibition in experiment [5] is -2.73% (inactive); in experiment [6], 2.79% (inactive).

Take `COCCn1nnnc1SCC(=O)N1CCCCC1`: the viability in experiment [1] is 63% (inactive); in experiment [2], 102% (inactive); in experiment [3] it was 99.4% (inactive); in experiment [4] (setting [7]), 97.4%; in experiment [4] (setting [8]), 99.4%. The differential viability (reversal) in experiment [4] (H69AR cells + 2 uM doxorubicin) is 1.98% (inactive). Moreover, the inhibition in experiment [5] was -5.34% (inactive); in experiment [6] it was 4.18% (inactive).

Consider `Nc1ncnc2c1ncn2[C@@H]1O[C@H](CO)[C@@H](O)[C@H]1O`, for which the viability in experiment [1] was 105% (inactive); in experiment [2], 93.9% (inactive); in experiment [3], 113% (inactive); in experiment [4] (setting [7]) it was 87%; in experiment [4] (setting [8]), 113%. In addition, the differential viability (reversal) in experiment [4] (H69AR cells + 2 uM doxorubicin) was 25.9% (inactive). For the same molecule, the inhibition in experiment [5] was -2.47% (inactive); in experiment [6] it was 0.33% (inactive).

The values above are taken from PubChem BioAssay.
